PLK1 PBD inh: inhibitors of human Plk1 polo box domain binding; inhibition, %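 (tested at about 20 µM)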; Plk1 PBD phosphopeptide binding, fluorescence polarization; 97,000 compounds, 0.13% hits; P53350; in the data active = inhibition above about 34%, passing the limit was not always enough
HEK293 NFkB inh: lowers PMA/ionomycin-induced NF-kB signal in HEK293 cells | inhibition, % at 3 µM | 62,000 compounds, 0.21% hits | HEK-293 NF-kB luciferase reporter, luminescence | AID 465;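 active = inhibition above the mean of all tested compounds plus 3 SD, cut at about 40% in these data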;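 also: 0% = stimulated DMSO wells and 100% = 10 µM reference inhibitor 5653914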
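Timing: 1 h pretreatment, 16 h stimulation, 37 °C; system: HEK-293 cells with stable firefly luciferase reporter driven by four HIV NF-kB elements; doses: 3 µM once, 0.30% DMSO; measured by: luciferase luminescence; control set: DMSO and 10 µM reference inhibitor; repeats: single test; reagent: PMA plus ionomycin mix as NF-kB-activating stimulus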
PLK1 kinase inh: inhibitors of human PLK1 kinase. recombinant PLK1 kinase, TR-FRET peptide phosphorylation. P53350. 97,000 compounds, 0.53% hits. inhibition, % at 10 µM;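 active = inhibition of 50% or more in the single-concentration screen; inactive = inhibition below 50%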;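 also: 0% = DMSO max control and 100% = H-89 dihydrochloride min control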
Pyk2 oligo antag: blocks oligomerization of human Pyk2 in cells | AID 1347419 | Q293 cells, Pyk2 FERM NanoBiT luminescence; active compounds read low | z-score (the deposit names both 25 µM and 10 µM) | 99,000 compounds, 0.83% hits;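 active = Z-score of -3 or lower, scaled per plate to the spread of control and sample wells; inactive = z-score above -3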;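 also: negative z-score means lost luminescence so less FERM oligomerization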
HePTP inh: inhibitors of human HePTP phosphatase. P35236. recombinant HePTP phosphatase activity, OD absorbance. inhibition, % at 20 µM. 110,000 compounds, 0.64% hits; in the data active = inhibition above about 50%;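 also: plate controls were vehicle for no effect and reference inhibitor for full effect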
Target sequence (P35236 whole entry, looked up): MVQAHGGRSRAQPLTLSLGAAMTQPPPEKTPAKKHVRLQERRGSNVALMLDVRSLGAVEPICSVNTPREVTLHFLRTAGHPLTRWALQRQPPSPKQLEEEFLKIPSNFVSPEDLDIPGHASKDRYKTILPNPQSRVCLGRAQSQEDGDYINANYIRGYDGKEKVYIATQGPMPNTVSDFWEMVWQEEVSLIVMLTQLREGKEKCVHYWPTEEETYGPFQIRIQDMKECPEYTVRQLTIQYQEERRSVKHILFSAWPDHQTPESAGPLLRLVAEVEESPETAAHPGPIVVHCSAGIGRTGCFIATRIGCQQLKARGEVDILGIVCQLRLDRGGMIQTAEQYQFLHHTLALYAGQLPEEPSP
AP complement: alternative pathway complement inhibition, orthogonal assay. Human serum alternative complement pathway, LPS-coated ELISA, C3 deposition; tested in compound mixtures. inhibition, % at 5 µM. 62,000 compounds, 0.08% hits;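 active = inhibition above 30% in each of the two pooled mixtures holding the compound, so the lower value exceeds 30%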;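 also: 0% = serum in Mg-EGTA without compound and 100% = EDTA serum blank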
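Assay system: Human serum alternative complement pathway, C3 deposition on LPS-coated wells | Incubation: 1 h serum-compound exposure at 37 °C | Doses: 5 µM per compound in ten-compound mixtures | Read-out: Percent inhibition | Technique: ELISA with HRP anti-human C3 antibody, TMB substrate, absorbance 450 nm | Replication: Two pool placements per compound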
* marks the source's active call; other numbers are inactive results. Only some compounds are listed: those with a hit (about 1.5% of all), similar ones and a draw of the others.

Screening Cc1nc2cc(C(=O)O)ccc2n1-c1ccccc1 returned PLK1 PBD inh -2, HEK293 NFkB inh 2, PLK1 kinase inh 69*, HePTP inh 3 and AP complement 19.
Screening CC(C)=CCC/C(C)=C/C1OCCCO1 returned HePTP inh -16.
Screening O=C(C(=O)c1ccc(I)cc1)c1ccc(I)cc1 returned HePTP inh 10.
Cc1ccc(-c2cc3c(nn2)-c2ccccc2C3=O)cc1 was read as HEK293 NFkB inh 62*, HePTP inh 10 and AP complement 6.
For COC(=O)CSc1nc2ccc(C)cc2[nH]1 the results were PLK1 PBD inh -9, PLK1 kinase inh -1 and Pyk2 oligo antag 0.2.
For CCC1=NN2C(=N)/C(=C/c3ccc(-c4ccc(C(=O)O)cc4)o3)C(=O)N=C2S1 the results were HePTP inh 57*.
COc1ccc(C(=O)CSC2=C(C#N)C3(CCCCC3)C(C#N)=C(N)N2)cc1 was read as PLK1 PBD inh 10, PLK1 kinase inh -4, Pyk2 oligo antag -1.4 and HePTP inh -3.
`CC1=C(C(=O)Nc2ccc(Br)cc2)C(c2ccc([N+](=O)[O-])cc2)NC(=S)N1` (centres undefined) gave HePTP inh -3.
Screening COCCn1nnnc1C(c1ccc(OC)cc1OC)N1CCN(c2ccccc2)CC1 (centres undefined) returned PLK1 PBD inh 8, HEK293 NFkB inh 14, PLK1 kinase inh -13, Pyk2 oligo antag -4.1*, HePTP inh 3 and AP complement 6.
Screening COc1cc(/C=C(\C#N)c2nc3ccccc3[nH]2)ccc1Oc1ccc([N+](=O)[O-])cn1 returned PLK1 PBD inh -35, PLK1 kinase inh -1 and Pyk2 oligo antag -3.3*.
For COC(=O)CN1C(=O)C(O)(CC(=O)c2ccc(C)o2)c2ccccc21 (centres undefined) the results were PLK1 PBD inh 10, HEK293 NFkB inh 17, PLK1 kinase inh -15, Pyk2 oligo antag 1.1, HePTP inh -4 and AP complement 10.
For C=CCn1c2ccccc2c2nnc(SCC(=O)N=C3NC(=O)CS3)nc21 the results were HePTP inh 56*.
Screening CCN(CC)C(=O)c1c(F)cccc1F returned HePTP inh 3.
Screening C=CCNC(=O)C(=O)NCCc1ccc(F)cc1 returned HePTP inh 6.
`COCCOC(=O)c1ccc(NC(=O)COc2ccccc2)cc1` gave HePTP inh -9.
For CCc1ccc(S(=O)(=O)Nc2ccc(C)cn2)cc1 the results were HePTP inh -2.
`O=C(O)CC(C(=O)O)P(=O)(c1ccccc1)c1ccccc1` (centres undefined) gave HePTP inh 7.
Screening CN(C)c1ccc(/C=C/C=C2/SC(=S)N(c3ccccc3)C2=O)cc1 returned PLK1 PBD inh -16, PLK1 kinase inh -8 and Pyk2 oligo antag -3*.
Oc1cccc(-c2nc3c4c(ncn3n2)-c2ccccc2CC42CCCC2)c1 was read as PLK1 PBD inh 8, PLK1 kinase inh 5 and Pyk2 oligo antag -3.1*.
For COCCn1c(SCC(=O)NCc2ccc3c(c2)OCO3)nnc1-c1c[nH]c2ccccc12 the results were PLK1 PBD inh -4, HEK293 NFkB inh 6, PLK1 kinase inh 63*, HePTP inh 0 and AP complement 9.
For CCC1CCc2c(sc(NC(=O)CCC3CCCCC3)c2C(N)=O)C1 (centres undefined) the results were HePTP inh 2.
Cc1ccc(N2C(=O)NC(=O)/C(=C\c3ccc(-c4cccc([N+](=O)[O-])c4)o3)C2=O)cc1 was read as HePTP inh 1.
Screening Cc1cccc(NC(=O)c2cnccn2)c1 returned HePTP inh 60*.
Screening O=C(Cn1cnc2c(cnn2-c2ccccc2)c1=O)OCc1ccccc1 returned PLK1 PBD inh -23, HEK293 NFkB inh 12, PLK1 kinase inh 50*, Pyk2 oligo antag 0.42, HePTP inh 8 and AP complement 9.
`C=CCN1C(=O)/C(=C\c2ccc([N+](=O)[O-])o2)C(=O)NC1=S` gave HePTP inh 103*.
For CCc1ccc(Nc2cc(C)nc3ncnn23)cc1 the results were HePTP inh -2.
For O=C1/C(=C\c2ccccc2)SC(=S)N1c1cccc(C(F)(F)F)c1 the results were HePTP inh 6.
Cc1nn(-c2ccccc2)c(Cl)c1C(=O)OC(C)C(=O)NC(=O)NC1CCCCC1 (centres undefined) was read as PLK1 PBD inh -13, PLK1 kinase inh -1 and Pyk2 oligo antag -4.2*.
`Cc1occc1C(=O)Nc1sc2c(c1C#N)CCC(C)C2` (centres undefined) gave HePTP inh 12.
For COc1cc2cc(C(c3nnnn3C3CCCC3)N3CCCCCC3)c(=O)[nH]c2cc1OC (centres undefined) the results were PLK1 PBD inh -16, HEK293 NFkB inh 7, PLK1 kinase inh -16, Pyk2 oligo antag 0.26, HePTP inh 13 and AP complement 9.
CCOc1cc(/C=C(\C#N)c2[nH]nc(N)c2C#N)ccc1O was read as PLK1 PBD inh -5, PLK1 kinase inh 69* and Pyk2 oligo antag -3.1*.
O=C(CSc1ccc(C(F)(F)F)cc1[N+](=O)[O-])Nc1ccccc1 was read as PLK1 PBD inh 15, PLK1 kinase inh -7, Pyk2 oligo antag -0.18 and HePTP inh 105*.
Cc1oc(-c2ccc(Cl)cc2)nc1CN1CCC(C(=O)N2CCN(Cc3ccccc3)CC2)CC1 was read as PLK1 PBD inh -11, HEK293 NFkB inh -8, PLK1 kinase inh 59*, HePTP inh -3 and AP complement 1.
For COc1ccc(N2C(=O)NC(=O)/C(=C/c3ccc(OCc4ccccc4F)c(OC)c3)C2=O)cc1 the results were HePTP inh -2.
Screening CC1CCN(C(=O)c2ccccc2)CC1 returned HePTP inh -5.
For COc1ccc(-c2nc3ccccc3c(C(=O)Nc3ccc(C)cc3)c2C)cc1 the results were HePTP inh 104*.
For O=C(NCCN1CCN(c2ccccc2)CC1)C1CCN(S(=O)(=O)N2CCOCC2)CC1 the results were PLK1 PBD inh -9, HEK293 NFkB inh -1, PLK1 kinase inh 56*, Pyk2 oligo antag 1.2, HePTP inh -6 and AP complement 2.
Cc1ccc(NC(=S)NC(=O)c2ccco2)c(Br)c1 was read as HePTP inh 4.
CC1CCCCC12NC(=O)N(CC(=O)NC(=O)Nc1ccc3c(c1)OCCO3)C2=O (centres undefined) was read as PLK1 PBD inh -8, PLK1 kinase inh 4 and Pyk2 oligo antag -3.6*.
For O=C1N/C(=N/NC(=O)c2cccc3ccccc23)S/C1=C\c1ccccc1OCc1ccccc1 the results were PLK1 PBD inh -11, PLK1 kinase inh -10 and Pyk2 oligo antag -3*.
